Here are results for 14 compounds from PubChem BioAssay.

Test [1] in a line: inhibitors of TNFa-induced NFkB p65 translocation, primary screen, imaging, HUVEC, MLSMR starter and 10KST1 sets (AID 438;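 active = inhibition above 20% together with a positive visual image hit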;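 note: compound added about 3h40 before a 20 min TNFalpha stimulation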;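 for inhibition: signal is the nuclear over cytoplasmic p65 intensity ratio per well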). As to conditions: HUVEC TNFa-induced p65 nuclear translocation; cell count: measured here: nuclei count (cytotoxicity indicator), at 2.08 µM; inhibition: at 2 µM, stronger effect = higher value, 0% TNFa-plus-vehicle, 100% no-TNFa wells.
Test [2] can be described thus: endothelial E-selectin expression blockers – imaging, HUVEC, immunofluorescence, MLSMR starter and 10KST1 sets, primary screen (AID 487;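 active = visually confirmed hit in the image check and inhibition above 20%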;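 for inhibition: signal is fraction of cell area covered by stained E-selectin grains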;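 for nuclei count: 100% = median nuclei count of all wells on the same plate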). The note with it: HUVEC TNFalpha-induced E-selectin immunofluorescence imaging, at 2 µM; inhibition: stronger effect = higher value; nuclei count: measured here: cell number, toxicity.
Test [3] in a line: Primary imaging screen for DUSP6 inhibitors that restore phospho-Erk in transfected HeLa cells, chemical complementation (AID 609;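 active = compounds giving at least 50% inhibition in the cell-based MKP-3 phosphatase rescue imaging test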;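 for inhibition: phospho-Erk level distribution per well compared with pooled transfected vehicle control wells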). As to conditions: HeLa MKP-3 transfected, phospho-Erk imaging KS statistic, at 10 µM, cells stimulated with TPA for 15 min.
Test [4] addresses Dual specificity protein phosphatase 6 (Homo sapiens) (UniProt Q16828). The test is described as above. The note with it: HeLa MKP-3 transfected, phospho-Erk imaging KS statistic; at 10 µM; stronger effect = higher value; cells stimulated with TPA for 15 min.
The target in test [5] is Voltage-gated potassium channel subunit beta-2 (Rattus norvegicus) (UniProt P62483). Description: inhibitors of rat Kvbeta2 reductase activity – biochemical, NADPH fluorescence, primary screen (AID 622).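 Note: slope of raw intensity against log time taken from 70 to 1610 s.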 The note with it: recombinant KvBeta, 4-cyanobenzaldehyde reduction, at 10 µM, stronger effect = higher value.
Test [6] has the same target. Description: enhancers of rat Kvbeta2 NADPH turnover – biochemical, NADPH fluorescence, primary screen (AID 623;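 active = NADPH fluorescence slope more negative than the mean of all samples by about 3 SD, 99.7% confidence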;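 note: fluorescence intensity change per second fitted from 20 to 320 s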). As to conditions: Recombinant KvBeta, NADPH fluorescence decrease slope, 10 min; at 10 µM; stronger effect = lower value.
Test [7] concerns the target Alpha-2C adrenergic receptor (Homo sapiens) (UniProt P18825). Description: compounds altering alpha2C-coupled GIRK flux – cell-based, HEK293 alpha2C/GIRK1/2, thallium flux, primary screen (AID 624;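 active = fluorescence slope after compound addition differing from the mean of all screened samples at 99.7% confidence, in either direction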;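 note: slope of fluorescence ratio to pre-addition baseline per second over 15 to 24 s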). As to conditions: thallium flux BTC fluorescence, at 10 µM, actives lie on both sides.
The nature of test [8]: inhibitors of larval lipid processing in zebrafish, primary screen, whole organism, PED6 fluorescence, gall bladder and intestine (AID 686;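 active = a full or partial loss of lipid-probe fluorescence in the fish gall bladder, intestine or both, judged by eye; inactive = no fluorescence loss, or compound toxic to the fish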;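 note: larvae 5 to 7 days old with five fish per well; signal comes from phospholipase A2 cleavage of quenched PED6 carried via bile; overnight exposure to compound and PED6 before scoring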). As to conditions: Zebrafish larvae PED6 lipid processing, fluorescence scoring; screened at 20 µM (by protocol). Put shortly:
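Doses: 20 µM single dose. Test system: live zebrafish larvae aged 5-7 days, whole organism. Quantity: five larvae per well. Measured by: By-eye fluorescence microscopy. Reagent: ingested quenched lipid PED6 at 100 nM. Read-out: visual per-well fluorescence inhibition score. Times: overnight exposure of larvae to compound plus PED6.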

Test [9] in a line: loss of swimming-algae plug formation – whole organism, Chlamydomonas reinhardtii, WT vs cilia-less mutant, absorbance, 96-well, primary screen (AID 463189;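 active = inhibition at or above 50% relative to wild type and mutant plate controls; inactive = inhibition below 50%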;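 note: 0% = wild type cc124 cells in DMSO and 100% = ciliumless bld1 mutant cells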). As to conditions: Chlamydomonas reinhardtii gravitaxis, OD600 absorbance, 2 days; at 10 µM; stronger effect = higher value.
Setting [10] is: measured here: cell density z-score.
The mark [11] stands for this setting: measured here: nuclear c-Myc green intensity z-score.
[12] abbreviates: measured here: nuclear pErk red intensity z-score, stronger effect = higher value.

Active and inactive are the calls of the source.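 Rule for the calls, unless noted: active = fluorescence slope higher than the sample average by over 3 SD (cut at about -0.22 in these data, passing the limit was not always enough); inactive = the rest.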

Dual specificity protein phosphatase 6 (Homo sapiens), sequence (Q16828 whole entry, looked up): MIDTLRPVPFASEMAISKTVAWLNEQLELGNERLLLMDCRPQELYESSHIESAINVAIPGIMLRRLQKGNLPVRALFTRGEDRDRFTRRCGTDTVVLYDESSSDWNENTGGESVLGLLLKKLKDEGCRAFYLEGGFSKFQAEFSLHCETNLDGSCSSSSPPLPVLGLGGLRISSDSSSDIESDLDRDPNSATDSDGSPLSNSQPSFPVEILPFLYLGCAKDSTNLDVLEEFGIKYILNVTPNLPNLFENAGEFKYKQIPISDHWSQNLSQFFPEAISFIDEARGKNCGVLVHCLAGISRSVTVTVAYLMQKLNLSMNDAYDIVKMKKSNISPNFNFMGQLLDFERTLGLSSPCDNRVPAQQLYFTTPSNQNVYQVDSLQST
Alpha-2C adrenergic receptor (Homo sapiens), sequence (P18825 whole entry, looked up): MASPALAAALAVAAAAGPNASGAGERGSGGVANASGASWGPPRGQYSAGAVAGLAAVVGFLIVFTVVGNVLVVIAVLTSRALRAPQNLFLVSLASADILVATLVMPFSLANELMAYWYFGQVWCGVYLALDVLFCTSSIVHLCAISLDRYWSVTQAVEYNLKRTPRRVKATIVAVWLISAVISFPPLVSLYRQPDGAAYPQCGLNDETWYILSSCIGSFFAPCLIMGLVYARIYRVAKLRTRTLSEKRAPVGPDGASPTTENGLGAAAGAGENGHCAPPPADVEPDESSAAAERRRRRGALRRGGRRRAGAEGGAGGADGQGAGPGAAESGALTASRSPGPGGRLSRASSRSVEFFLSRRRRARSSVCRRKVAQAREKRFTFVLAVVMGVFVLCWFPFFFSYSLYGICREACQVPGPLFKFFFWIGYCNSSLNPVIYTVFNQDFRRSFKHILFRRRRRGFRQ
Voltage-gated potassium channel subunit beta-2 (Rattus norvegicus), sequence (P62483 whole entry, looked up): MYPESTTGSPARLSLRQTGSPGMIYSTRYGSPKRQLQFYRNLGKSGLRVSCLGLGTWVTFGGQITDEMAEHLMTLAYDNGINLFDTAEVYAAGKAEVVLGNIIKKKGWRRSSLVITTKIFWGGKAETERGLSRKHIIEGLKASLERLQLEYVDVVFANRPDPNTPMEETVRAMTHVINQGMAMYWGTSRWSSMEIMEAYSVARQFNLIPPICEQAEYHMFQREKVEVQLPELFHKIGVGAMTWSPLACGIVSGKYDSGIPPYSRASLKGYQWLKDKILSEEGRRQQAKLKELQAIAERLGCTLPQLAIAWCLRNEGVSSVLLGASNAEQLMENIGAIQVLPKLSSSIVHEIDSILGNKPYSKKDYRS

For `N#CC1=C(C=Nc2ccccc2O)CCC1`, in test [1], the cell count stood at 643. Further, the inhibition in test [1] is -12.1% (inactive); in test [2], -13.8% (inactive); in test [4] it was -8.95% (inactive); in test [9], 11.8% (inactive). For the same compound, the nuclei count in test [2] stood at 163%. Also, the z-score was -1.7 in test [3] (setting [10]), -0.376 in test [3] (setting [11]) and 2.01 in test [3] (setting [12]). Besides, in [5], the fluorescence slope is -0.416 (inactive). For the same compound, the NADPH fluorescence slope in test [6] is -6.1e-05 (inactive). The slope in test [7] was 0.00456 (inactive). Besides, the result in [8] was inactive.
Turning to `COc1cccc(C2/C(=C(/O)c3ccc(C)cc3)C(=O)C(=O)N2Cc2ccco2)c1` (configuration not stated), the cell count in test [1] came out at 552. Further, the inhibition in [1] was -6.3% (inactive); in test [2], -20% (inactive); in [4], 4.72% (inactive); in [9], 15.2% (inactive). In test [2], this compound yielded a nuclei count of 123%. The values for the z-score in test [3] (setting [10]), in test [3] (setting [11]) and in [3] (setting [12]) were 0.537, 0.655 and -1.35, respectively. Further, in test [5], the fluorescence slope is -0.512 (inactive). For the same compound, the NADPH fluorescence slope in test [6] was -5.6e-05 (inactive). In test [7], the slope is 0.00539 (inactive). The compound was called inactive in test [8].
`CCCOc1ccc(CSC(CC(=O)O)C(=O)O)cc1` (configuration not stated): the cell count in test [1] was found to be 542. Moreover, the inhibition in [1] is 1.4% (inactive); in test [2], -21% (inactive); in test [4], -3.5% (inactive); in test [9], 15.7% (inactive). Also, in test [2], the nuclei count worked out at 124%. Besides, the z-score in [3] (setting [10]) was 1.34; in [3] (setting [11]) it was -1.26; in test [3] (setting [12]), -1.51. Further, the fluorescence slope in test [5] is -0.332 (inactive). Besides, the NADPH fluorescence slope in test [6] was 1.3e-05 (inactive). The slope in [7] is 0.00503 (inactive). Further, in [8], the call was inactive.
Take `CC(C)N1CCc2c(sc(N)c2C#N)C1`: in [1], the cell count worked out at 617. In addition, the inhibition in [1] was -10.3% (inactive); in test [2], 39.1% (inactive); in [4], 2.71% (inactive); in test [9], 5.66% (inactive). Moreover, the nuclei count in test [2] was found to be 177%. The z-score was -1.53 in test [3] (setting [10]), 0.299 in [3] (setting [11]) and 0.555 in test [3] (setting [12]). Besides, in test [5], the fluorescence slope was -0.418 (inactive). In addition, the NADPH fluorescence slope in test [6] was -6.5e-05 (inactive). For the same compound, the slope in test [7] is 0.00503 (inactive). For the same compound, the result in test [8] was inactive.
With `COCCNc1nc2c(c(=O)n(Cc3ccc(OC)cc3)c(=O)n2C)n1C`, in test [1], the cell count was 357. The inhibition in test [1] is -17.8% (inactive); in test [2], -26.3% (inactive); in [4] it was 4.37% (inactive); in test [9], 15.2% (inactive). The compound also showed a nuclei count in test [2] of 128%. The z-score in [3] (setting [10]) was 0.697; in test [3] (setting [11]), 0.778; in [3] (setting [12]), -0.00517. Besides, in test [5], the fluorescence slope was -0.32 (inactive). In addition, the NADPH fluorescence slope in [6] was 7.3e-06 (inactive). In test [7], the slope is 0.00535 (inactive). Besides, in test [8], the result was inactive.
With `COCCOC(=O)C1=C(C)NC(SCC(=O)NC(C)(C)C)=C(C#N)C1c1ccco1` (configuration not stated), in test [1], the cell count came to 364. In addition, the inhibition was -11.5% (inactive) in test [1], -124% (inactive) in test [2], 7.48% (inactive) in test [4] and 27.7% (inactive) in test [9]. In addition, the nuclei count in test [2] is 121%. Moreover, the z-score was 0.297 in test [3] (setting [10]), -0.0811 in test [3] (setting [11]) and -0.28 in test [3] (setting [12]). Further, the fluorescence slope in test [5] is -0.397 (inactive). Further, the NADPH fluorescence slope in test [6] is -4e-05 (inactive). Moreover, the slope in test [7] was 0.00427 (inactive). The outcome in test [8] was “inactive; toxic”.
Consider `C=CCn1cnc2c(c1=O)c1nc3ccccc3nc1n2-c1ccc(Cl)cc1`, for which the cell count in [1] is 479. In addition, the inhibition in [1] was -0.2% (inactive); in [2], -57.8% (inactive); in [4], 3.5% (inactive); in test [9], 22.7% (inactive). Moreover, in test [2], the nuclei count was 97.9%. Also, the results for the z-score in test [3] (setting [10]), in test [3] (setting [11]) and in [3] (setting [12]) were 0.198, -0.115 and -0.677, respectively. Further, in test [5], the fluorescence slope was -0.489 (inactive). In [6], the NADPH fluorescence slope was -1.8e-05 (inactive). For the same compound, in test [7], the slope is 0.00468 (inactive). In addition, the call in test [8] was inactive.
As for `COc1cccc(NC(=O)CSC2=C(C#N)C(c3ccco3)C3=C(CCCC3=O)N2)c1` (configuration not stated), in [1], the cell count was 474. The inhibition in test [1] was -0.1% (inactive); in test [2] it was -19.9% (inactive); in test [4] it was -3.98% (inactive); in [9], 2.98% (inactive). The compound further gave a nuclei count in test [2] of 101%. Besides, the z-score was 0.0221 in test [3] (setting [10]), -0.732 in [3] (setting [11]) and 2.07 in test [3] (setting [12]). In addition, in [5], the fluorescence slope was -0.506 (inactive). Also, in [6], the NADPH fluorescence slope was -6.2e-05 (inactive). The slope in [7] is 0.00557 (inactive). Also, in [8], the compound was classed as inactive.
For the compound `CCOCCN(C(=O)COC)c1cccc(OC)c1`, in test [1], the cell count was 368. Moreover, the inhibition in test [1] is 4.6% (inactive); in test [2], 19.2% (inactive); in [4], -5.62% (inactive); in [9] it was -16.2% (inactive). The nuclei count in [2] turned out to be 124%. In addition, the z-score in test [3] (setting [10]) is 0.00474; in [3] (setting [11]), 0.972; in test [3] (setting [12]), 0.0482. Moreover, in [5], the fluorescence slope was -0.321 (inactive). In addition, the NADPH fluorescence slope in test [6] is 1.5e-05 (inactive). The slope in test [7] is 0.00531 (inactive). Also, the outcome in test [8] was inactive.
On to `CCOC(=O)C1=C(CSc2nc3c(cc2C#N)CCC3)OC(N)=C(C#N)C1c1ccccc1` (configuration not stated), for which the cell count in test [1] stood at 514. In addition, the inhibition in [1] was -16.1% (inactive); in [2], -90.1% (inactive); in test [4], -0.674% (inactive); in [9] it was 5.98% (inactive). In addition, the nuclei count in test [2] is 118%. Besides, the z-score in test [3] (setting [10]) was -0.196; in test [3] (setting [11]), 0.0665; in test [3] (setting [12]), -0.283. Further, the fluorescence slope in test [5] was -0.426 (inactive). Also, the NADPH fluorescence slope in test [6] was 5.2e-06 (inactive). Besides, the slope in test [7] is 0.00558 (inactive). Further, the result in test [8] was inactive.
Take `Oc1ccc(Br)cc1CNn1cnnc1`: in test [1], the cell count came to 501. In addition, the inhibition in test [1] was -5.8% (inactive); in test [2] it was -3.9% (inactive); in test [4], -1.75% (inactive); in [9] it was 16.1% (inactive). Moreover, the nuclei count in [2] amounted to 122%. The z-score is -0.232 in test [3] (setting [10]), 1.89 in test [3] (setting [11]) and 1.27 in [3] (setting [12]). The fluorescence slope in test [5] is -0.454 (inactive). In addition, the NADPH fluorescence slope in [6] was -2.5e-06 (inactive). For the same compound, in test [7], the slope is 0.0058 (inactive). Besides, the compound was classed as inactive in test [8].
In the case of `CCn1c(SCC(=O)O)nc2sc3c(c2c1=O)CCC3`, the cell count in test [1] stood at 664. Moreover, the inhibition in test [1] was -3.3% (inactive); in test [2], 9.9% (inactive); in test [4], 2.71% (inactive); in test [9], -0.935% (inactive). The nuclei count in test [2] was 171%. For the same compound, the results for the z-score in test [3] (setting [10]), in test [3] (setting [11]) and in test [3] (setting [12]) were -0.751, -1.02 and -0.615, respectively. Besides, the fluorescence slope in test [5] is -0.405 (inactive). Moreover, the NADPH fluorescence slope in test [6] is -5.6e-05 (inactive). For the same compound, the slope in [7] was 0.00483 (inactive). Further, the outcome in [8] was inactive.
On to `CCCSc1nnc2n(-c3ccccc3OC)c(=O)c3c4c(sc3n12)CCC4`, for which the cell count in test [1] came out at 523. Further, the inhibition in [1] is -14.8% (inactive); in [2], -63.5% (inactive); in test [4], 7.73% (inactive); in test [9] it was 11.2% (inactive). In test [2], this compound displayed a nuclei count of 171%. Besides, the z-score in test [3] (setting [10]) is 1.08; in test [3] (setting [11]), -1.06; in test [3] (setting [12]), -0.347. Further, the fluorescence slope in test [5] is -0.358 (inactive). Also, the NADPH fluorescence slope in test [6] was -3.5e-05 (inactive). The slope in [7] is 0.00552 (inactive). The call in [8] was inactive.
For the compound `CC(=O)OC12CC3CC(C1)C(=NO)C(C3)C2`, the cell count in test [1] turned out to be 541. Further, the inhibition in [1] was -10.2% (inactive); in test [2], -145% (inactive); in [4] it was 33.7% (inactive); in [9] it was 39.2% (inactive). Also, the nuclei count in [2] is 127%. In addition, the z-score in [3] (setting [10]) is 1.34; in test [3] (setting [11]), -0.992; in test [3] (setting [12]), -0.795. Also, the fluorescence slope in [5] was -0.512 (inactive). The NADPH fluorescence slope in test [6] is -2.1e-05 (inactive). The slope in [7] is 0.00472 (inactive). In addition, the compound was called inactive in test [8].
